# Active and inactive are the calls of the source. The calls are words filed in the database; no cut-off is given here.
# How the values were obtained:
# Mus musculus [1] = assay: Induction of wound healing activity in immunosuppressed Balb/c mouse excisional dorsal wound infection model infected with Acinetobacter baumannii NCTC 13301 assessed as closed wound at about 10 mg/kg treated for 7 days once daily measured after 20 days; assay type: functional, organism-based; details: time 20.0 day
# HCT-15 = assay: Anti-cancer activity against human HCT-15 cells incubated for 72 hrs by Cell Titer Glo assay; assay type: functional, cell-based; details: HCT-15, 72 h
# CAKI-1 = assay: Anti-cancer activity against human CAKI-1 cells incubated for 72 hrs by Cell Titer Glo assay; assay type: functional, cell-based; details: CAKI-1, 72 h
# Enterococcus faecium = assay: Depolarization of cytoplasmic membrane in Enterococcus faecium ATCC 700221 at MIC measured for 45 mins by DiSC3-(5) dye based assay; assay type: functional, organism-based
# How it was run: (§1)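 Bacteria loaded with membrane-potential dye DiSC3-(5), then treated with peptide at its MIC for the respective strain; depolarization read as rise in dye fluorescence; polymyxin B and levofloxacin as reference antibiotics.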
# SK-OV-3 = assay: Anti-cancer activity against human SK-OV-3 cells incubated for 72 hrs by Cell Titer Glo assay; assay type: functional, cell-based; details: SK-OV-3, 72 h
# HCT-116 [2] = assay: pH-dependent anticancer activity against human HCT-116 cells in PBS medium at 10 uM incubated for 1 hr; assay type: functional, cell-based
# How it was run: (§2)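 Cells cultured in RPMI, DMEM or PBS, each adjusted to pH 8, 7 or 6, plus one unadjusted (~7.6). Peptide at 10 μM for only 1 h, to limit pH drift from CO₂-bicarbonate buffering. Cell viability read. Controls were melittin, ampicillin and PBS. Two independent repetitions; effects analysed by ANOVA.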
# DU-145 = assay: Anti-cancer activity against human DU-145 cells incubated for 72 hrs by Cell Titer Glo assay; assay type: functional, cell-based; details: DU-145, 72 h
# Acinetobacter baumannii = assay: Induction of outer membrane permeabilization in Acinetobacter baumannii ATCC 19606 measured for 20 mins by NPN uptake assay; assay type: functional, organism-based
# SUD4 = assay: Anti-cancer activity against human SU-DHL-4 cells incubated for 24 hrs by WST assay; assay type: functional, cell-based; details: SU-DHL-4, 24 h
# MOLM-13 = assay: Anti-cancer activity against human MOLM-13 cells incubated for 24 hrs by WST assay; assay type: functional, cell-based; details: MOLM-13, 24 h
# SW-620 = assay: Anti-cancer activity against human SW620 cells incubated for 72 hrs by Cell Titer Glo assay; assay type: functional, cell-based; details: SW-620, 72 h
# Klebsiella pneumoniae = assay: Depolarization of cytoplasmic membrane in Klebsiella pneumoniae ATCC 13883 at MIC measured for 45 mins by DiSC3-(5) dye based assay; assay type: functional, organism-based; how it was run: as §1
# MCF7 [3] = assay: pH-dependent anticancer activity against human MCF7 cells in RPMI medium at 10 uM incubated for 1 hr; assay type: functional, cell-based; how it was run: as §2
# MCF7 [4] = assay: pH-dependent anticancer activity against human MCF7 cells in PBS medium at 10 uM incubated for 1 hr; assay type: functional, cell-based; how it was run: as §2
# Mus musculus [5] = assay: Induction of wound healing activity in immunosuppressed Balb/c mouse excisional dorsal wound infection model infected with Acinetobacter baumannii NCTC 13301 assessed as area of serocellular crust at about 10 mg/kg treated for 7 days once daily measured after 20 days; assay type: functional; details: time 20 day
# [6] = Toxicity in immunosuppressed Balb/c mouse excisional dorsal wound infection model infected with Acinetobacter baumannii NCTC 13301 assessed as decrease in animal survival at about 10 mg/kg treated for 7 days once daily measured after 45 days; assay type: organism-based; details: in vivo, 1080 h, time 45 day
# HL-60 [7] = assay: pH-dependent anticancer activity against human HL-60 cells in DMEM medium at 10 uM incubated for 1 hr; assay type: functional, cell-based; how it was run: as §2
# [8] = Toxicity against reconstructed human skin model assessed as tissue viability at 50 uM incubated for 1 hr followed by compound washout measured after 42 hrs by MTT assay; assay type: tissue-based, Skin of body; details: read-out: Activity
# How it was run: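 Reconstructed human epidermis with stratum corneum, per OECD TG 439 skin irritation guideline. Tissues exposed 1 h to peptide at 50 μM, then 42 h post-treatment incubation. Viability read by MTT. Controls were SDS and melittin.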
# MDA-MB-231 = assay: Anti-cancer activity against human MDA-MB-231 cells incubated for 72 hrs by Cell Titer Glo assay; assay type: functional, cell-based; details: MDA-MB-231, 72 h
# MCF7 [9] = assay: Induction of apoptosis in human MCF7 cells in DMEM medium at pH 6 assessed as increase in cleaved PARP level at 5 uM; assay type: functional, cell-based
# How it was run: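 MCF-7 cells treated with peptides at pH 6; apoptosis detected by immunoblotting for cleaved PARP and cleaved caspase-3.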
# HCT-116 [10] = assay: Anti-cancer activity against human HCT-116 cells incubated for 72 hrs by Cell Titer Glo assay; assay type: functional, cell-based; details: HCT-116, 72 h
# HL-60 [11] = assay: pH-dependent anticancer activity against human HL-60 cells in RPMI medium at 10 uM incubated for 1 hr; assay type: functional, cell-based; how it was run: as §2
# Pseudomonas aeruginosa = assay: Depolarization of cytoplasmic membrane in Pseudomonas aeruginosa PAO1 at MIC measured for 45 mins by DiSC3-(5) dye based assay; assay type: functional, organism-based; how it was run: as §1
# [12] = Anti-cancer activity against human MEC-1 cells incubated for 24 hrs by WST assay; assay type: functional, cell-based; details: MEC1, 24 h
# HCT-116 [13] = assay: pH-dependent anticancer activity against human HCT-116 cells in DMEM medium at 10 uM incubated for 1 hr; assay type: functional, cell-based; how it was run: as §2
# MDA-MB-435 = assay: Anti-cancer activity against human MDA-MB-435 cells incubated for 72 hrs by Cell Titer Glo assay; assay type: functional, cell-based; details: MDA-MB-435, 72 h
# Escherichia coli = assay: Induction of outer membrane permeabilization in Escherichia coli ATCC 11775 measured for 20 mins by NPN uptake assay; assay type: functional, organism-based
# A549 = assay: Anti-cancer activity against human A549 cells incubated for 72 hrs by Cell Titer Glo assay; assay type: functional, cell-based; details: A549, 72 h
# Staphylococcus aureus [14] = assay: Antimicrobial activity against Staphylococcus aureus NE934 harboring single transposon insertion mutation in staphopain B at 30 uM incubated for 18 hrs relative to control; assay type: functional
# How it was run: (§3)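 CA-MRSA USA300 LAC derivative JE2 and single transposon insertion mutants derived from JE2, each lacking an extracellular protease gene, were exposed to peptides up to 30 μM. The read-out was percent growth inhibition. Peptides were dissolved in PBS, and tests were run in triplicate.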
# Staphylococcus aureus [15] = assay: Antimicrobial activity against Staphylococcus aureus NE1506 harboring single transposon insertion mutation in V8 protease at 30 uM incubated for 18 hrs relative to control; assay type: functional; how it was run: as §3
# RPMI-8226 = assay: Anti-cancer activity against human RPMI-8226 cells incubated for 72 hrs by Cell Titer Glo assay; assay type: functional, cell-based; details: RPMI-8226, 72 h
# HL-60 [16] = assay: Anti-cancer activity against human HL-60 cells incubated for 72 hrs by Cell Titer Glo assay; assay type: functional, cell-based; details: HL-60, 72 h
# [17] = Toxicity in neutropenic CD-1 mouse deep thigh infection model infected with Acinetobacter baumannii ATCC 19606 assessed as body weight change at 0.16 mg/kg, ip measured after 4 days; assay type: organism-based; details: in vivo, 96 h, time 4 day
# How it was run: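 Neutropenic mice infected intramuscularly in the right thigh with 10⁶ cells per mL of A. baumannii ATCC 19606. […] Body weight monitored for toxicity. Euthanasia 4 days post-infection (day 8). n = 6 per group, from three inocula.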
# Mus musculus [18] = assay: Induction of wound healing activity in immunosuppressed Balb/c mouse excisional dorsal wound infection model infected with Acinetobacter baumannii NCTC 13301 assessed as reduction in wound expansion at about 10 mg/kg treated for 7 days once daily; assay type: functional, organism-based; details: time 7.0 day
substance,measurement,setting,value
H-KKKKLKKILKKLFQFINQLDNQLQDIKQNK-NH2,Activity,Mus musculus [1],Active
same,IC50,HCT-15,1000 nM
same,IC50,CAKI-1,1000 nM
same,Activity,Enterococcus faecium,Active
same,IC50,SK-OV-3,1000 nM
same,Activity,HCT-116 [2],Active
same,IC50,DU-145,1000 nM
same,Activity,Acinetobacter baumannii,inactive
same,IC50,SUD4,≤ 10000 nM
same,IC50,MOLM-13,≤ 10000 nM
same,IC50,SW-620,1000 nM
same,Activity,Klebsiella pneumoniae,Active
same,Activity,MCF7 [3],Active
same,Activity,MCF7 [4],Active
same,Activity,Mus musculus [5],<10 mm2
same,Activity,[6],Toxic
same,Activity,HL-60 [7],Active
same,"viability at 1 h, 50 µM",[8],100%
same,IC50,MDA-MB-231,1000 nM
same,Activity,MCF7 [9],Active
same,IC50,HCT-116 [10],1000 nM
same,Activity,HL-60 [11],Active
same,Activity,Pseudomonas aeruginosa,Active
same,IC50,[12],≤ 10000 nM
same,Activity,HCT-116 [13],Active
same,IC50,MDA-MB-435,1000 nM
same,Activity,Escherichia coli,Active
same,IC50,A549,1000 nM
same,inhibition at 30 µM,Staphylococcus aureus [14],< 45%
same,inhibition at 30 µM,Staphylococcus aureus [15],< 45%
same,IC50,RPMI-8226,1000 nM
same,IC50,HL-60 [16],1000 nM
same,Activity,[17],Non-Toxic
same,Activity,Mus musculus [18],Active

# — ChEMBL document CHEMBL5576140, “Computational Design of Pore-Forming Peptides with Potent Antimicrobial and Anticancer Activities” (J Med Chem, 2024)
